In brackets after ≈: the same amount, converted by molar mass. Activity calls are given as the source filed them.

The target of data set [1] is T1, Albumin (Homo sapiens, UniProt P02768). As to the kind of experiment: Binding affinity to human serum albumin at pH 7.4 at 303 K by Scatchard plot analysis. The class given is ADME. The following applies: isolated protein. In a few lines:
(§1)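 Scatchard treatment of the HSA fluorescence-quenching titration in pH 7.4 solution (excitation 295 nm) at each temperature. It gave the binding constant Kb and the number of binding sites n, with fit correlation R and SD.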

The target of data set [2] is T1, Albumin. Kind of data set: Binding affinity to human serum albumin at pH 7.4 at 310 K by Scatchard plot analysis. The class given is ADME. The following applies: isolated protein. In a few lines: as §1
Data set [3] is described as follows: Cytotoxicity against rat PC12 cells assessed as cell viability at <512 ug/mL after 72 hrs by MTT assay relative to control. Type of data set: cell-based, PC-12. As to conditions: read-out: Activity. In short, it runs like this: (§2)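 PC12 and human hepatocyte LO2 cells were exposed to compound at 8–512 µg/mL in twofold steps. Viability was read by colorimetric MTT assay, with norfloxacin as positive control. Each value is the mean of three replicates.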
(In general: Tetrazolium dyes change colour on reduction, which living cells bring about.)

A further data set has as its system Escherichia coli. As to the kind of experiment: Antibacterial activity against Escherichia coli ATCC 25922 after 18 to 24 hrs. Type of data set: functional.
The subject of data set [4] is Staphylococcus aureus. As to the kind of experiment: Antibacterial activity against methicillin-resistant Staphylococcus aureus N315 after 18 to 24 hrs. Type of data set: functional.
For data set [5], the system named is Bacillus. As to the kind of experiment: Antibacterial activity against Bacillus proteus ATCC 13315 after 18 to 24 hrs. Type of data set: functional.
In data set [6] the test system is Staphylococcus aureus. As to the kind of experiment: Binding affinity to methicillin-resistant Staphylococcus aureus double stranded genomic DNA assessed as decrease in fluorescence intensity in absence of Cu2+ ions by spectrofluorometric analysis. In a few lines: (§3)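 MRSA genomic DNA stock was quantified by absorbance at 260 nm, using ε260 = 6600 L mol⁻¹ cm⁻¹ (as molarity of phosphate). Purity was checked by the A260/A280 ratio.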

A short description of data set [7]: Cytotoxicity against human LO2 cells assessed as reduction in cell viability at 256 ug/mL after 72 hrs by MTT assay. Type of data set: cell-based. As to conditions: l02, 72 h. In a few lines:
as §2

The subject of the next data set is Pseudomonas aeruginosa. As to the kind of experiment: Antibacterial activity against Pseudomonas aeruginosa ATCC 9027 after 18 to 24 hrs. The class given is functional.
Data set [8] concerns the target T1, Albumin. Kind of data set: Binding affinity to human serum albumin at pH 7.4 at 288 K by Scatchard plot analysis. Type of data set: ADME. As to conditions: isolated protein. In short, it runs like this:
as §1

Data set [9] relates to Staphylococcus aureus. Kind of data set: Binding affinity to methicillin-resistant Staphylococcus aureus […] genomic DNA assessed as decrease in fluorescence intensity at 2 x 10^-5M at 294 K by spectrofluorometric analysis. In short, it runs like this: as §3
In data set [10] the test system is Staphylococcus aureus. As to the kind of experiment: Binding affinity to methicillin-resistant Staphylococcus aureus double stranded genomic DNA assessed as decrease in fluorescence intensity at 2.23 x 10^-5M in presence of 20 x 10^-5 M Cu2+ ions by spectrofluorometric analysis. In a few lines:
as §3

A short description of data set [11]: Antibacterial activity against Eberthella typhosa ATCC 14028 after 18 to 24 hrs. The class given is functional.
Data set [12] has as its system Staphylococcus aureus. As to the kind of experiment: Binding affinity to methicillin-resistant Staphylococcus aureus double stranded genomic DNA assessed as decrease in fluorescence intensity at 2.23 x 10^-5 M in presence of 0.4 x 10^-6 M Cu2+ ions by spectrofluorometric analysis. In short, it runs like this:
as §3

For data set [13], the system named is Staphylococcus aureus. As to the kind of experiment: Binding affinity to methicillin-resistant Staphylococcus aureus double stranded genomic DNA assessed as hypochromic effect by spectroscopic analysis. In short, it runs like this:
as §3

The nature of data set [14]: Cytotoxicity against rat PC12 cells assessed as cell viability at 512 ug/mL after 72 hrs by MTT assay. The class given is cell-based. As to conditions: pc-12, 72 h. In short, it runs like this: as §2
Data set [15] is described as follows: Cytotoxicity against human LO2 cells assessed as cell viability at 512 ug/mL after 72 hrs by MTT assay. As to conditions: l02, 72 h. The class given is cell-based. In a few lines:
as §2

The next data set has as its system Micrococcus luteus. As to the kind of experiment: Antibacterial activity against Micrococcus luteus ATCC 4698 after 18 to 24 hrs. The following applies: NCTC 2665. The class given is functional.
Data set [16] has as its system Staphylococcus aureus. As to the kind of experiment: Electrostatic binding to methicillin-resistant Staphylococcus aureus double stranded genomic DNA assessed as Stern-Volmer constant in presence of potassium iodide by steady state quenching analysis. In short, it runs like this:
as §3

Data set [17] in a line: Inhibition of Escherichia coli DNA gyrase assessed as reduction in enzyme-mediated supercoiling of pBR322 DNA after 1.5 hrs by agarose gel electrophoresis method.
Data set [18] can be described thus: Cytotoxicity against human LO2 cells assessed as cell viability at <512 ug/mL after 72 hrs by MTT assay relative to control. The following applies: read-out: Activity. Type of data set: cell-based, L02. In a few lines: as §2
Data set [19] can be described thus: Binding affinity to 0 to 6.03 x 10^-5 M Cu2+ assessed as 1:1 compound/metal ion complex formation at 2.23 x 10^-5 M at pH 7.4 by spectrofluorimetric method.
The nature of data set [20]: Binding affinity to 4.69 x 10^-5 M Cu2+ at 2.23 x 10^-5 M at pH 7.4 by spectrofluorimetric method.
A short description of data set [21]: Cytotoxicity against rat PC12 cells assessed as reduction in cell viability at 256 ug/mL after 72 hrs by MTT assay. Type of data set: cell-based. As to conditions: pc-12, 72 h. In short, it runs like this: as §2
The nature of data set [22]: Cytotoxicity against human LO2 cells assessed as reduction in cell viability at 128 ug/mL after 72 hrs by MTT assay. Type of data set: cell-based. The following applies: l02, 72 h. In short, it runs like this: as §2
For data set [23], the system named is Staphylococcus aureus. Kind of data set: Antibacterial activity against methicillin/quinolone-resistant Staphylococcus aureus ATCC 700699. The class given is functional.
A short description of data set [24]: Cytotoxicity against rat PC12 cells assessed as reduction in cell viability at 128 ug/mL after 72 hrs by MTT assay. The class given is cell-based. As to conditions: pc-12, 72 h. In a few lines:
as §2

For data set [25], the system named is Staphylococcus aureus. Kind of data set: Antibacterial activity against Staphylococcus aureus ATCC 25923 after 18 to 24 hrs. The class given is functional.
A further data set deals with Bacillus spizizenii. As to the kind of experiment: Antibacterial activity against Bacillus subtilis ATCC 6633 after 18 to 24 hrs. Type of data set: functional.
The subject of another data set is Calf thymus DNA. As to the kind of experiment: Binding affinity to calf thymus double stranded DNA assessed as hypochromic effect in absence of Mg2+ ion by […] spectroscopic analysis. The class given is nucleic-acid assay. The following applies: Bos taurus.
The next data set has as its system Eberthella typhosa. Kind of data set: Potency index, ratio of norfloxacin MIC to compound MIC for Eberthella typhosa ATCC 14028. Type of data set: functional.
Data set [26] deals with Bacillus. As to the kind of experiment: Potency index, ratio of norfloxacin MIC to compound MIC for Bacillus proteus ATCC 13315. Type of data set: functional.

T1 sequence (P02768 whole entry): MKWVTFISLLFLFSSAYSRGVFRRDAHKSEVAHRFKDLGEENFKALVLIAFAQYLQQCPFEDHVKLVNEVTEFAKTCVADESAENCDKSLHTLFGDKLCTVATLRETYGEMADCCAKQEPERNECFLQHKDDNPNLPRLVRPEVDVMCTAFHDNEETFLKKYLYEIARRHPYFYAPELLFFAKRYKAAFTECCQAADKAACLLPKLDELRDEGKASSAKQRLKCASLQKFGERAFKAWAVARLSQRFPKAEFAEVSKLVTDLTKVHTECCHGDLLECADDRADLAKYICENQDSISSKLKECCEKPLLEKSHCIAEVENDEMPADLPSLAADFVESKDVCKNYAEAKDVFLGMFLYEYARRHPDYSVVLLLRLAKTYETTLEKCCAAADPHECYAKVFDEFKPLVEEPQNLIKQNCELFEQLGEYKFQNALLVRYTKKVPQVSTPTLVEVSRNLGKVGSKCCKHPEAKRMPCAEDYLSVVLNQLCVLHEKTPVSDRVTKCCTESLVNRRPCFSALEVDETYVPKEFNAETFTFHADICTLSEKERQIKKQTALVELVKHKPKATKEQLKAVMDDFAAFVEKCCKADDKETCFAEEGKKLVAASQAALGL

Turning to `CCn1cc(-c2csc(N)n2)c(=O)c2cc(N3CCCC3)c(Cl)cc21`, the values for the Kb at Albumin [1], on Albumin [2] and on Albumin [8] were 0.701 ×10⁵ L/mol, 0.656 ×10⁵ L/mol and 0.726 ×10⁵ L/mol, respectively. Also, the viability at 72 h in data set [3] and in [18] was more than 88% in each case. Also, the MIC in the data set with Escherichia coli was found to be 0.8 µg/mL (≈ 2.13 µM); against Staphylococcus aureus [4] it was 0.8 µg/mL (≈ 2.13 µM); in the data set with Bacillus [5], 1 µg/mL (≈ 2.67 µM); in the data set with Pseudomonas aeruginosa, 0.5 µg/mL (≈ 1.33 µM); in data set [11], 2 µg/mL (≈ 5.33 µM); against Micrococcus luteus it was 2.7 µg/mL (≈ 7.2 µM). Also, the MIC was determined as 16 µg/mL (≈ 42.7 µM) with Staphylococcus aureus [23], 0.6 µg/mL (≈ 1.6 µM) against Staphylococcus aureus [25] and 1.3 µg/mL (≈ 3.47 µM) against Bacillus spizizenii. For the same compound, the outcome in the data set with Staphylococcus aureus [6] was inactive. Besides, the Activity entry in [7] is “Non-toxic”; with Staphylococcus aureus [13] it was 11.4%; in data set [14], “Non-toxic”; in [15], “Non-toxic”; in [21], “Non-toxic”; in [22] it was “Non-toxic”. Moreover, the Activity entry in data set [24] is given as “Non-toxic”. For the same compound, the result (in the data set with Staphylococcus aureus [9]; in the data set on Staphylococcus aureus [10]; in the data set with Staphylococcus aureus [12]; in [19]; in data set [20]) was Active. Further, the KSV with Staphylococcus aureus [16] was determined as 30.1 M⁻¹. Also, in data set [17], the IC50 came to 11.5 µM.

Consider `CCn1cc(C(=O)O)c(=O)c2cc(F)c(N3CCNCC3)cc21` [NORFLOXACIN], for which the MIC against Escherichia coli worked out at 4.3 µg/mL (≈ 13.5 µM); with Staphylococcus aureus [4], 10.7 µg/mL (≈ 33.5 µM); in the data set on Bacillus [5], 13.3 µg/mL (≈ 41.6 µM); against Pseudomonas aeruginosa, 1.7 µg/mL (≈ 5.32 µM); in data set [11], 5.3 µg/mL (≈ 16.6 µM); in the data set on Micrococcus luteus it was 2.7 µg/mL (≈ 8.46 µM). For the same compound, the values for the MIC against Staphylococcus aureus [25] and against Bacillus spizizenii were 0.8 µg/mL (≈ 2.51 µM) and 1.3 µg/mL (≈ 4.07 µM), respectively. The Activity in the data set with Calf thymus DNA is 16%; in [7], “Toxic”; in [15] it was “Toxic”; in [21] it was “Toxic”; in [22], “Toxic”; in data set [24], “Toxic”. Moreover, the IC50 in data set [17] came out at 18.2 µM.

For `CCn1cc(-c2csc(N)n2)c(=O)c2cc(F)c(F)cc21`, the MIC against Escherichia coli was found to be 256 µg/mL (≈ 833 µM); in the data set on Staphylococcus aureus [4] it was 213 µg/mL (≈ 694 µM); in the data set with Bacillus [5], 0.6 µg/mL (≈ 1.95 µM); with Pseudomonas aeruginosa it was 78.6 µg/mL (≈ 256 µM); in data set [11], 1.2 µg/mL (≈ 3.9 µM); against Micrococcus luteus, 5.3 µg/mL (≈ 17.2 µM). In addition, the results for the MIC against Staphylococcus aureus [25] and against Bacillus spizizenii were 0.8 µg/mL (≈ 2.6 µM) and 26.7 µg/mL (≈ 86.9 µM), respectively. The Ratio turned out to be 4 with Eberthella typhosa and 22 with Bacillus [26].

As a reminder, the MIC is the smallest concentration in the dilution series that meets the test's criterion for growth inhibition. As usually defined, the IC50 is the concentration that inhibits the measured activity by half.

The values are drawn from ChEMBL document CHEMBL3822423 (J Med Chem, 2016).
